Each block holds one compound with its values, some of them ahead of it.
Assays:
[1] = Metabolic stability in human liver microsomes assessed as time when 50% of compound remains; assay type: ADME; conditions: read-out: Time
[2] = Cytotoxicity against human HepG2 cells assessed as ATP contents at 30 uM after 24 hrs relative to control; assay type: cell-based; conditions: read-out: Activity
Summary of the method: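 HepG2 cells were exposed to compound at 30 μM. Cellular ATP content was measured 24 h after compound addition and expressed as % of vehicle-treated control.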

[3] = Metabolic stability in rat liver microsomes assessed as time when 50% of compound remains; assay type: ADME; conditions: read-out: Time
[4] = target: T1, Proteinase-activated receptor 1 (Homo sapiens, UniProt P25116); test: Displacement of [3H]haTRAP from PAR1 in human platelet membranes after 60 mins by scintillation counting analysis; assay type: cell membranes
T1 sequence (P25116 whole entry): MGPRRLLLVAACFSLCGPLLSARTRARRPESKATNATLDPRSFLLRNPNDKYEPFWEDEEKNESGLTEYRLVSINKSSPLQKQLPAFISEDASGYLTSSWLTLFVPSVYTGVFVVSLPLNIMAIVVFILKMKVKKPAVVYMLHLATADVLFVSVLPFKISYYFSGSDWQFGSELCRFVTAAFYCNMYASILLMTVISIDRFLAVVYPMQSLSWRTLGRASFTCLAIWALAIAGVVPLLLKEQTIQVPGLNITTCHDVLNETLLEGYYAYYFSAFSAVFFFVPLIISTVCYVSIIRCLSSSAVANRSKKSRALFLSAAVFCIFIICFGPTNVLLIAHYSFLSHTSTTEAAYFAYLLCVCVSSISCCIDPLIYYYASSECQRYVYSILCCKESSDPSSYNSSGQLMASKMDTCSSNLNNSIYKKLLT
Summary of the method: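 Radioligand binding to PAR1 using a tritiated peptide ligand, phenylalanine-arginine-cyclohexylalanine-homoarginine-[³H]-tyrosine-NH₂, reported as IC50. Each value is the average of three measurements. Racemic mixtures were tested without separation. Vorapaxar, synthesized in-house, was included as the reference standard.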

Structure (SMILES): O=C(NC1C[C@@H]2CCCC[C@@H]2[C@H]1/C=C/c1ccc(-c2cccc(F)c2)cn1)C1CC1 (mixture of isomers)
IC50 [4]: 230 nM

Structure (SMILES): CC(=O)NC1C[C@@H]2CCCC[C@@H]2[C@H]1/C=C/c1ccc(-c2cccc(F)c2)cn1 (mixture of isomers)
IC50 [4]: 53 nM

Structure (SMILES): COC1C[C@@H]2CCCC[C@@H]2[C@H]1/C=C/c1ccc(-c2cccc(F)c2)cn1 (mixture of isomers)
IC50 [4]: 67 nM

Structure (SMILES): O=C1C[C@@H]2CCCC[C@@H]2[C@H]1/C=C/c1ccc(-c2cccc(F)c2)cn1 (racemic)
IC50 [4]: 1100 nM

Structure (SMILES): CC(C)(C)OC(=O)NC1C[C@@H]2CCCC[C@@H]2[C@H]1/C=C/c1ccc(-c2cccc(F)c2)cn1 (mixture of isomers)
IC50 [4]: 7800 nM

Structure (SMILES): COC(=O)NC1C[C@@H]2CCCC[C@@H]2[C@H]1/C=C/c1ccc(-c2cccc(F)c2)cn1 (mixture of isomers)
IC50 [4]: 980 nM

Structure (SMILES): Fc1cccc(-c2ccc(/C=C/[C@H]3C(OCc4ccccc4)C[C@@H]4CCCC[C@@H]43)nc2)c1 (mixture of isomers)
IC50 [4]: 280 nM

Structure (SMILES): COC1(C)C[C@@H]2CCCC[C@@H]2[C@H]1/C=C/c1ccc(-c2cccc(F)c2)cn1 (mixture of isomers)
IC50 [4]: 43 nM

Structure (SMILES): OC1C[C@@H]2CCCC[C@@H]2[C@H]1/C=C/c1ccc(-c2cccc(F)c2)cn1 (mixture of isomers)
IC50 [4]: 220 nM

Structure (SMILES): O=C(Nc1ccccc1)OC1C[C@@H]2CCCC[C@@H]2[C@H]1/C=C/c1ccc(-c2cccc(F)c2)cn1 (mixture of isomers)
IC50 [4]: 360 nM

Structure (SMILES): CC(=O)OC1C[C@@H]2CCCC[C@@H]2[C@H]1/C=C/c1ccc(-c2cccc(F)c2)cn1 (mixture of isomers)
IC50 [4]: 67 nM

Structure (SMILES): CCOC(=O)NC1C[C@@H]2CCCC[C@@H]2[C@H]1/C=C/c1ccc(-c2cccc(F)c2)cn1 (mixture of isomers)
IC50 [4]: 2000 nM

Structure (SMILES): Fc1cccc(-c2ccc(/C=C/[C@@H]3[C@H]4CCCC[C@@H]4CC34OCCO4)nc2)c1 (racemic)
IC50 [4]: 470 nM

Structure (SMILES): CS(=O)(=O)NC1C[C@@H]2CCCC[C@@H]2[C@H]1/C=C/c1ccc(-c2cccc(F)c2)cn1 (mixture of isomers)
half-life [1]: 273 min
half-life [3]: 105 min
IC50 [4]: 50 nM

Structure (SMILES): NC1C[C@@H]2CCCC[C@@H]2[C@H]1/C=C/c1ccc(-c2cccc(F)c2)cn1 (mixture of isomers)
IC50 [4]: 230 nM

Structure (SMILES): Fc1cccc(-c2ccc(/C=C/[C@H]3[C@H]4CCCC[C@H]4CC34OCCO4)nc2)c1 (racemic)
IC50 [4]: 2100 nM

Structure (SMILES): CN(C)C(=S)OC1C[C@@H]2CCCC[C@@H]2[C@H]1/C=C/c1ccc(-c2cccc(F)c2)cn1 (mixture of isomers)
IC50 [4]: 120 nM

Now those with a lower IC50 [4], led by results:

half-life [1]: 4.4 min
half-life [3]: 6.7 min
IC50 [4]: 8.6 nM
Structure (SMILES): O=C1NCC2(C[C@@H]3CCCC[C@@H]3[C@H]2/C=C/c2ccc(-c3cccc(F)c3)cn2)O1 (mixture of isomers)
viability at 24 h, 30 µM [2]: 101%

half-life [1]: 3.5 min
half-life [3]: 6.5 min
IC50 [4]: 6.4 nM
Structure (SMILES): CS(=O)(=O)OC1C[C@@H]2CCCC[C@@H]2[C@H]1/C=C/c1ccc(-c2cccc(F)c2)cn1 (mixture of isomers)
viability at 24 h, 30 µM [2]: 94%

half-life [1]: 4.3 min
half-life [3]: 5.8 min
IC50 [4]: 2.7 nM
Structure (SMILES): CC1(OC(N)=O)C[C@@H]2CCCC[C@@H]2[C@H]1/C=C/c1ccc(-c2cccc(F)c2)cn1 (mixture of isomers)
viability at 24 h, 30 µM [2]: 99%

half-life [1]: 4.5 min
half-life [3]: 3.4 min
IC50 [4]: 26 nM
Structure (SMILES): Fc1cccc(-c2ccc(/C=C/[C@@H]3[C@H]4CCCC[C@H]4CC34OCCO4)nc2)c1 (racemic)
viability at 24 h, 30 µM [2]: 97%

half-life [1]: 5.6 min
half-life [3]: 5.2 min
IC50 [4]: 5.4 nM
Structure (SMILES): CC(=O)N(C)C1C[C@@H]2CCCC[C@@H]2[C@H]1/C=C/c1ccc(-c2cccc(F)c2)cn1 (mixture of isomers)
viability at 24 h, 30 µM [2]: 98%

half-life [1]: 2.5 min
half-life [3]: 2.2 min
IC50 [4]: 1.3 nM
Structure (SMILES): CN(C1C[C@@H]2CCCC[C@@H]2[C@H]1/C=C/c1ccc(-c2cccc(F)c2)cn1)S(C)(=O)=O (mixture of isomers)
viability at 24 h, 30 µM [2]: 95%

half-life [1]: 83.2 min
half-life [3]: 32.4 min
IC50 [4]: 1.1 nM
Structure (SMILES): CCOC(=O)N[C@@H]1CC[C@@H]2[C@@H](C1)C[C@H]1C(=O)O[C@H](C)[C@H]1[C@H]2/C=C/c1ccc(-c2cccc(F)c2)cn1 [VORAPAXAR]
viability at 24 h, 30 µM [2]: 102%

IC50 [4]: 33 nM
Structure (SMILES): CC1(O)C[C@@H]2CCCC[C@@H]2[C@H]1/C=C/c1ccc(-c2cccc(F)c2)cn1 (mixture of isomers)
